Results as given in ChEMBL document CHEMBL4145474, “Discovery of novel piperonyl derivatives as diapophytoene desaturase inhibitors for the treatment of methicillin-, vancomycin- and linezolid-resistant Staphylococcus aureus infections” (Eur J Med Chem, 2018).
Activity calls are given as the source filed them. The calls are words filed in the database; no cut-off is given here.

Assays:
Staphylococcus aureus [1] = test: Inhibition of pigmentation in wild type Staphylococcus aureus Newman after 48 hrs by spectrophotometric method; assay type: functional, organism-based
How it was run: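 S. aureus Newman was grown in TSB 48 h at 37 °C with a concentration series of compound in DMSO, in duplicate. Controls were a DMSO vehicle and a nonpigmented CrtN mutant. Cells were washed twice in 0.01 M PBS and pigment extracted in methanol. A450 was measured and IC50 derived by curve fitting.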

HEK-293T = test: Cytotoxicity against HEK293T cells assessed as reduction in cell viability after 72 hrs by CCK-8 assay; assay type: functional; conditions: Homo sapiens
How it was run: (§1)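 HepG2 or HEK-293T cells were seeded at 5000 per well and grown 24 h at 37 °C, 5% CO₂. Cells were then exposed to compound for 72 h; compound came from DMSO, diluted in medium to final DMSO <0.4%, with a DMSO-matched vehicle control. Viability was read by 10% CCK-8 for 1 h, absorbance 450 nm, in triplicate.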

HepG2 = test: Cytotoxicity against human HepG2 cells assessed as reduction in cell viability after 72 hrs by CCK-8 assay; assay type: functional; conditions: HepG2, 72 h; how it was run: as §1
[2] = Solubility of the compound in water by UV analysis; assay type: physicochemical
Staphylococcus aureus [3] = test: Antibacterial activity against wild type Staphylococcus aureus Newman assessed as bacterial survival at 1 uM after 24 hrs by H2O2 killing assay (reference value: 26.67%); assay type: functional
Staphylococcus aureus [4] = test: Antibacterial activity against wild type Staphylococcus aureus Newman infected in BALB/c mouse assessed as decrease in bacterial load in mouse liver at 0.4 mg, ip bid administered 4.5 days measured after 90 hrs relative to control; assay type: functional
Staphylococcus aureus [5] = test: Antibacterial activity against vancomycin-intermediate methicillin-resistant Staphylococcus aureus Mu50 infected in BALB/c mouse assessed as decrease in bacterial survival in mouse liver at 0.4 mg, ip bid administered 4.5 days measured after 90 hrs; assay type: functional, organism-based
How it was run: (§2)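 6–8-week-old female BALB/c mice (SPF) dosed intraperitoneally twice daily over 4.5 d at 0.1 or 0.4 mg/bid. Pre-treatment started before infection; post-treatment started 6 h after infection. Vancomycin and linezolid controls given as pre-treatment at 0.4 mg/bid. Retro-orbital inoculation: Mu50 1.1 × 10⁹ CFU, NRS271 1.8 × 10⁸ CFU. Kidneys and livers homogenised in PBS/0.01% Triton X-100 and plated on TSA for CFU.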

Staphylococcus aureus [6] = test: Antibacterial activity against methicillin/linezolid-resistant Staphylococcus aureus NRS271 infected in BALB/c mouse assessed as decrease in bacterial survival in mouse liver at 0.4 mg, ip bid administered 4.5 days measured after 90 hrs; assay type: functional, organism-based; how it was run: as §2

Row | SMILES | IC50 (Staphylococcus aureus [1]) [µM] | further results
1 | Cc1ccc(/C=C/CN(C)Cc2ccc3c(c2)OCO3)cc1 | 0.0157 | –
2 | COc1cccc(/C=C/CN(C)Cc2ccc3c(c2)OCO3)c1 | > 1 | –
3 | Fc1cc(C(F)(F)F)ccc1/C=C/CNCc1ccc2c(c1)OCO2 | > 1 | –
4 | CN(C/C=C/c1ccc(Br)cc1)Cc1ccc2c(c1)OCO2.Cl | 0.0046 | CC50 (HEK-293T): 68.3 µM; CC50 (HepG2): 104 µM; solubility [2]: 17.5 mg/mL
5 | CN(CCCc1ccc(C(F)(F)F)cc1F)Cc1ccc2c(c1)OCO2 | > 1 | –
6 | Cc1ccccc1/C=C/CN(C)Cc1ccc2c(c1)OCO2 | > 1 | –
7 | CN(C/C=C/c1ccc(Cl)cc1Cl)Cc1ccc2c(c1)OCO2 | 0.0176 | –
8 | CN(C/C=C/c1cccs1)Cc1ccc2c(c1)OCO2 | > 1 | –
9 | CN(C/C=C/c1ccc(Cl)cc1)Cc1ccc2c(c1)OCO2.Cl | 0.0042 | CC50 (HEK-293T): 83.8 µM; CC50 (HepG2): 141 µM; solubility [2]: 18.7 mg/mL
10 | CCOc1ccc(/C=C/CN(C)Cc2ccc3c(c2)OCO3)cc1.Cl | 0.0042 | CC50 (HEK-293T): 122 µM; CC50 (HepG2): 82.6 µM; solubility [2]: 24.2 mg/mL
11 | CN(C/C=C/c1ccccc1F)Cc1ccc2c(c1)OCO2 | 0.121 | –
12 | CN(C/C=C/c1ccc(-c2ccccc2)cc1)Cc1ccc2c(c1)OCO2.Cl | 0.0039 | CC50 (HEK-293T): 59.1 µM; CC50 (HepG2): 53.6 µM; solubility [2]: 5.02 mg/mL
13 | CN(C/C=C/c1ccccc1Cl)Cc1ccc2c(c1)OCO2 | > 1 | –
14 | CN(CC#Cc1ccc(C(F)(F)F)cc1F)Cc1ccc2c(c1)OCO2 | 0.0179 | –
15 | C[C@@H]1[C@H](O)[C@@H](C)/C=C/C=C/C=C/C=C/C=C/C=C/C=C/[C@H](O[C@@H]2O[C@H](C)[C@@H](O)[C@H](N)[C@@H]2O)C[C@@H]2O[C@](O)(C[C@@H](O)C[C@@H](O)[C@H](O)CC[C@@H](O)C[C@@H](O)CC(=O)O[C@H]1C)C[C@H](O)[C@H]2C(=O)O [AMPHOTERICIN B] | – | CC50 (HEK-293T): 36.5 µM; CC50 (HepG2): 28.6 µM
16 | CC(C)N(C/C=C/c1ccc(C(F)(F)F)cc1F)Cc1ccc2c(c1)OCO2 | > 1 | –
17 | CN(C/C=C/c1cccc(F)c1)Cc1ccc2c(c1)OCO2 | 0.412 | –
18 | CN(Cc1ccc2c(c1)OCO2)C[C@@H]1C[C@H]1c1ccc(C(F)(F)F)cc1F | > 1 | –
19 | COc1ccc(/C=C/CN(C)Cc2ccc3c(c2)OCO3)cc1F | 0.112 | –
20 | COc1ccc(/C=C/CN(C)Cc2ccc3c(c2)OCO3)cc1 | 0.0091 | –
21 | CC(=O)N[C@@H](CS)C(=O)O [ACETYLCYSTEINE] | – | survival at 1 µM (Staphylococcus aureus [3]): 57.3%
22 | CN(C/C=C/c1ccco1)Cc1ccc2c(c1)OCO2 | > 1 | –
23 | CN(C/C=C/c1cccc(Cl)c1)Cc1ccc2c(c1)OCO2 | 0.576 | –

Row | SMILES | IC50 (Staphylococcus aureus [1]) [µM] | further results
24 | CN(C/C=C/c1ccc(C(F)F)cc1)Cc1ccc2c(c1)OCO2.Cl | 0.0041 | CC50 (HEK-293T): 68 µM; CC50 (HepG2): 138 µM; solubility [2]: 9.03 mg/mL
25 | CN(C/C=C/c1ccc(C#N)cc1)Cc1ccc2c(c1)OCO2 | 0.0125 | –
26 | CN(C/C=C/c1ccc(F)cc1)Cc1ccc2c(c1)OCO2 | 0.0584 | –
27 | CN(C/C=C/c1cccc2ccccc12)Cc1ccc2c(c1)OCO2 | > 1 | –
28 | CN(C/C=C/c1ccccc1C(F)(F)F)Cc1ccc2c(c1)OCO2 | 0.0288 | –
29 | CN(C/C=C/c1ccc(C(F)(F)F)cc1)Cc1ccc2c(c1)OCO2.Cl | 0.0035 | CC50 (HEK-293T): 133 µM; CC50 (HepG2): 69.2 µM; solubility [2]: 13.5 mg/mL
30 | CN(C/C=C/c1ccc(C(C)(C)C)cc1)Cc1ccc2c(c1)OCO2 | 0.0052 | –
31 | CN(C/C=C/c1ccccc1)Cc1ccc2c(c1)OCO2 | > 1 | –
32 | COc1ccc(/C=C/CN(C)Cc2ccc3c(c2)OCO3)c(F)c1.Cl | 0.0038 | CC50 (HEK-293T): 76.8 µM; CC50 (HepG2): 120 µM; solubility [2]: 19.2 mg/mL
33 | COc1ccccc1/C=C/CN(C)Cc1ccc2c(c1)OCO2 | > 1 | –
34 | CN(C/C=C/c1ccc([N+](=O)[O-])cc1)Cc1ccc2c(c1)OCO2 | 0.0826 | –
35 | Cc1cccc(/C=C/CN(C)Cc2ccc3c(c2)OCO3)c1 | 0.372 | –
36 | CN(C/C=C/C1CCCC1)Cc1ccc2c(c1)OCO2 | > 1 | –
37 | COC(=O)c1ccc(/C=C/CN(C)Cc2ccc3c(c2)OCO3)cc1 | 0.0079 | –
38 | C/C=C/CN(C)Cc1ccc2c(c1)OCO2 | > 1 | –
39 | CCN(C/C=C/c1ccc(C(F)(F)F)cc1F)Cc1ccc2c(c1)OCO2 | > 1 | –
40 | CN(C/C=C/C1CCCCC1)Cc1ccc2c(c1)OCO2 | > 1 | –
41 | CN(C/C=C/c1ccc2ccccc2c1)Cc1ccc2c(c1)OCO2.Cl | 0.004 | CC50 (HEK-293T): 48.3 µM; CC50 (HepG2): 60.5 µM; solubility [2]: 4.56 mg/mL
42 | CN(C/C=C/c1ccc(C(F)(F)F)c(F)c1)Cc1ccc2c(c1)OCO2 | 0.057 | –
43 | CN[C@H](CC(C)C)C(=O)N[C@H]1C(=O)N[C@@H](CC(N)=O)C(=O)N[C@H]2C(=O)N[C@H]3C(=O)N[C@H](C(=O)N[C@H](C(=O)O)c4cc(O)cc(O)c4-c4cc3ccc4O)[C@H](O)c3ccc(c(Cl)c3)Oc3cc2cc(c3O[C@@H]2O[C@H](CO)[C@@H](O)[C@H](O)[C@H]2O[C@H]2C[C@](C)(N)[C@H](O)[C@H](C)O2)Oc2ccc(cc2Cl)[C@H]1O [VANCOMYCIN] | – | Activity (Staphylococcus aureus [4]): 2.13 deltalog10CFU
44 | CC(=O)NC[C@H]1CN(c2ccc(N3CCOCC3)c(F)c2)C(=O)O1 [LINEZOLID] | – | Activity (Staphylococcus aureus [4]): 1.41 deltalog10CFU; Activity (Staphylococcus aureus [5]): Active; Activity (Staphylococcus aureus [6]): Active
45 | C/C(=C\c1ccc(C(F)(F)F)cc1F)CN(C)Cc1ccc2c(c1)OCO2 | > 1 | –
46 | CN(C/C=C/c1cccc(C(F)(F)F)c1)Cc1ccc2c(c1)OCO2 | 0.523 | –
